# Active and inactive are the calls of the source. The calls are words filed in the database; no cut-off is given here.
# Columns and labels:
# [1] = Oral bio availability in Wistar rat 2 mg/kg; assay type: ADME, organism-based; conditions: in vivo
# Outline: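 Oral bioavailability from Wistar rats dosed 2 mg/kg po with 0.5 mg/kg iv reference dose; F (%) from plasma exposure.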
# Mus musculus [2] = experiment: Reduction in glucagon-induced glucose excursion in glucagon receptor humanized mouse model of acute glucagon challenge model at 1 to 10 mg/kg, po dosed 1 hr before glucagon challenge; assay type: functional, organism-based
# Outline: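 hGCGR-humanized mice given compound orally at 1, 3 or 10 mg/kg one hour prior to IP glucagon (15 µg/kg); blood glucose followed as change from time 0.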
# [3] = Volume of distribution at steady state in Wistar rat at 0.5 mg/kg, iv or 2 mg/kg, po; assay type: ADME, organism-based; conditions: in vivo, read-out: Vdss
# Outline: (§1)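 Wistar rats given 0.5 mg/kg iv and 2 mg/kg po; plasma concentration–time profiles used to derive plasma clearance, steady-state volume of distribution, half-life and dose-normalized AUC (µM·h·kg/mg).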
# [4] = Half life in Wistar rat at 0.5 mg/kg, iv or 2 mg/kg, po; assay type: ADME, organism-based; conditions: in vivo; outline: as §1
# [5] = Drug level in glucagon receptor humanized ob/ob mouse acute model at 3 mg/kg, po after 1 hrs; assay type: ADME, organism-based; conditions: in vivo, read-out: Drug uptake
# [6] = Drug level in glucagon-induced glucose excursion in glucagon receptor humanized mouse model of acute glucagon challenge model at 1 mg/kg, po dosed 1 hr before glucagon challenge and measured after 60 mins post dose; assay type: ADME, organism-based; conditions: in vivo, read-out: Drug uptake
# Outline: (§2)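 Glucagon-receptor-humanized (hGCGR) mice dosed orally at 1, 3 or 10 mg/kg one hour before IP glucagon challenge (15 µg/kg); drug level measured at 60 min.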
# [7] = Drug level in glucagon receptor humanized ob/ob mouse acute model at 3 mg/kg, po after 3 hrs; assay type: ADME, organism-based; conditions: in vivo, read-out: Drug uptake
# Mus musculus [8] = experiment: Reduction in blood glucose levels in glucagon receptor humanized ob/ob mouse acute model at 3 mg/kg, po after 1 to 6 hrs; assay type: functional, organism-based
# Outline: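 hGCGR ob/ob mice (N = 10–12 per group) dosed orally at 3 mg/kg at 0 h with food removed at 0 h; ambient blood glucose monitored over 6 h versus vehicle control, significance at each time point.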
# [9] = Plasma clearance in Wistar rat at 0.5 mg/kg, iv or 2 mg/kg, po; assay type: ADME, organism-based; outline: as §1
# Rattus norvegicus = experiment: Dose normalized AUC in Wistar rat at 0.5 mg/kg, iv or 2 mg/kg, po; assay type: ADME, organism-based; conditions: in vivo; outline: as §1
# Glucagon receptor [10] = molecular target: T1, Glucagon receptor (Homo sapiens, UniProt P47871); experiment: Antagonist activity against human glucagon receptor expressed in CHO cells assessed as reduction in glucagon-induced cAMP production; assay type: functional, cell-based
# T1 sequence (P47871 whole entry): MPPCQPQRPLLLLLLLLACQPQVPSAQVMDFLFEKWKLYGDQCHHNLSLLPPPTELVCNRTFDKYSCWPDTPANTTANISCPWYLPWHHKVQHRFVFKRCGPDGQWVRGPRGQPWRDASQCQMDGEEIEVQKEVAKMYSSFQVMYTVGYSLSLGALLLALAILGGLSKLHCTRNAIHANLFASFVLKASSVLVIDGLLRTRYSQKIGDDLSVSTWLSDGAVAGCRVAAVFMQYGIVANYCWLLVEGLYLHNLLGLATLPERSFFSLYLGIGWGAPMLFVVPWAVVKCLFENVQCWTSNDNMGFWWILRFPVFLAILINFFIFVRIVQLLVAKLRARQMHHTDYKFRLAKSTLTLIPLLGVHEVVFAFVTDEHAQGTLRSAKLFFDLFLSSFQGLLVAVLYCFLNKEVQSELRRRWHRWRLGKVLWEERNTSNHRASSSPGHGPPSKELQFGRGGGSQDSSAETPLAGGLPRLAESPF
# Homo sapiens = organism: Homo sapiens; experiment: Selectivity index, ratio of IC50 for human glucose dependent insulinotropic peptide receptor to IC50 for human glucagon receptor
# [11] = Drug level in glucagon-induced glucose excursion in glucagon receptor humanized mouse model of acute glucagon challenge model at 3 mg/kg, po dosed 1 hr before glucagon challenge and measured after 60 mins post dose; assay type: ADME, organism-based; conditions: in vivo, read-out: Drug uptake; outline: as §2
# Glucagon receptor [12] = molecular target: T1, Glucagon receptor; experiment: Displacement of [125I]glucagon from human glucagon receptor expressed in CHO cell membranes
# Outline: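 Binding: displacement of [125I]glucagon from human GCGR in membranes prepared from a CHO cell line stably expressing hGCGR; IC50 reported in nM.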
# [13] = molecular target: T2, Gastric inhibitory polypeptide receptor (Homo sapiens, UniProt P48546); experiment: Antagonist activity against human glucose dependent insulinotropic peptide receptor by cAMP accumulation assay; assay type: functional
# T2 sequence (P48546 whole entry): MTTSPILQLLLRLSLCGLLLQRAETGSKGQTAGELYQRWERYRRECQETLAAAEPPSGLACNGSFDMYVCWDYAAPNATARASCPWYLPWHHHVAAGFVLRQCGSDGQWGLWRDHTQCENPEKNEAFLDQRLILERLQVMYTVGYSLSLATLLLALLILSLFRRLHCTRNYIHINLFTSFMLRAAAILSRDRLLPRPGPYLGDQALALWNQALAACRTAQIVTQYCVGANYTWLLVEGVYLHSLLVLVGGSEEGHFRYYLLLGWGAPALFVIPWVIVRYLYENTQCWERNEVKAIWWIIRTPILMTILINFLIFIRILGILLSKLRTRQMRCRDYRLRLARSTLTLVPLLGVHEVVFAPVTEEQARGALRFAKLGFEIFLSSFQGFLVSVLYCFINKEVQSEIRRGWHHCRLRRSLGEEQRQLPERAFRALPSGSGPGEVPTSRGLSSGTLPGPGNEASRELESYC
# Outline: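 Selectivity counter-screen: cAMP production measured in CHO cells expressing human GIPR; IC50 (potency) determined.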
# [14] = Drug level in glucagon-induced glucose excursion in glucagon receptor humanized mouse model of acute glucagon challenge model at 10 mg/kg, po dosed 1 hr before glucagon challenge and measured after 60 mins post dose; assay type: ADME, organism-based; conditions: in vivo, read-out: Drug uptake; outline: as §2
smiles,measurement,setting,value
COc1ccc(C(F)(F)F)cc1-c1nn(C(C)c2ccc(C(=O)NCCC(=O)O)cc2)c2cc(-c3ccc(C)cc3)ccc12 (stereo unspecified),bioavailability,[1],44%
same,inhibition,Mus musculus [2],Active
same,Vd,[3],0.65 L/kg
same,half-life,[4],1.5 h
same,concentration at 1 h,[5],400 nM
same,concentration at 1 h,[6],180 nM
same,concentration at 3 h,[7],280 nM
same,inhibition,Mus musculus [8],Active
same,clearance,[9],6.3 mL/min/kg
same,AUC/dose,Rattus norvegicus,2 µM·kg·h/mg
same,IC50,Glucagon receptor [10],7.6 nM
same,Ratio IC50,Homo sapiens,170
same,concentration at 1 h,[11],500 nM
same,IC50,Glucagon receptor [12],2.6 nM
same,IC50,[13],1300 nM
same,concentration at 1 h,[14],2540 nM

# Source: ChEMBL document CHEMBL3616402, “A novel series of indazole-/indole-based glucagon receptor antagonists” (Bioorg Med Chem Lett, 2015)
